Results pooled from the literature.
Each line is one published result; the experiments were not run side by side.
Target: Serine/threonine-protein kinase Nek4 (NEK4, Homo sapiens, UniProt P51957)

SMILES | test | test system | setting | quantity | value
O=C1Nc2ccc(Cl)cc2C1=Cc1cc(Cl)c(O)c(Cl)c1 | cell-free assay | – | 0.5 µM | remaining signal | 88.2%
CC(C)(C)c1nc(-c2cccc(NS(=O)(=O)c3c(F)cccc3F)c2F)c(-c2ccnc(N)n2)s1 | enzyme activity, inhibitor, radiometric | – | 1 µM | remaining activity | 92%
O=C(Nc1cnn(-c2csc(C(=O)NC3COC3)c2)c1)Nc1ccccc1Cl | enzyme activity, inhibitor | – | 5 µM | remaining activity | 109%
COc1cccc2c(NCc3ccccc3)nc(-n3c(N)nc4ccccc43)nc12 | target engagement in cells, inhibitor, chemoproteomics | – | 20 mM | inhibition | -7.4%
CN(C)C1CCN(CC#Cc2nn(C3CCCC3)c3nc(NCc4ccccc4)ncc23)C1 (stereo not drawn) | enzyme activity, inhibitor, FRET | – | 10 µM | inhibition | 12%
CCN1CCN(Cc2ccc(NC(=O)c3ccc(C)c(/C=C/c4cnc5[nH]ccc5c4OC)c3)cc2C(F)(F)F)CC1 | target engagement in cells, inhibitor, chemoproteomics | A-375 | 50 nM | inhibition | -31%
COc1cc2ncnc(Nc3ccc(Oc4ccccc4)cc3C)c2cc1OC | enzyme activity, inhibitor | – | 1 µM | inhibition | 1%
Cc1c(NC(=O)c2cc(C(N)=O)nc3cc(F)ccc23)c(C(F)(F)F)nn1Cc1ccc(C#N)cc1 | cell-free assay, competition with immobilised ligand | – | 1 µM | remaining binding | 92%
Cc1ccc(C(=O)Nc2ccc(CN3CCN(C)CC3)c(C(F)(F)F)c2)cc1C#Cc1cnc2cccnn12 | enzyme activity, inhibitor | – | 23.5 nM | remaining activity | 61%
Cc1sc(C(=O)NC2COC2)cc1-n1cc(NC(=O)Nc2c(F)cccc2Cl)cn1 | enzyme activity, inhibitor | – | 10 µM | remaining activity | 75.5%
COCCOc1nc(-c2ccc(Cl)nc2)nc2c1CN(C(=O)c1ncn3ccccc13)CC2 | cell-free assay, competition with immobilised ligand | – | 0.1 µM | remaining binding | 100%
Nc1ncnc2occ(-c3ccc(NC(=O)Nc4cc(C(F)(F)F)ccc4F)cc3)c12 | cell-free assay, inhibitor | – | 20 µM | remaining signal | 2.8%
O=C(NCCCC1CCCCC1)c1ccc(CNC(=O)c2cnn(-c3ccccc3)c2C(F)(F)F)cc1 | cell-free assay, competition with immobilised ligand | – | 0.1 µM | remaining binding | 100%
Clc1ccc(Nc2nnc(Cc3ccncc3)c3ccccc23)cc1 | cell-free assay | – | 0.5 µM | remaining signal | 97.7%
COc1ccc2c(c1)O[C@@H](c1ccc(OC)c(OC)c1)C[C@H]2NC(=O)C1(c2ccc3c(c2)OC(F)(F)O3)CC1 | cell-free assay, competition with immobilised ligand | – | 1 µM | remaining binding | 75%
COc1cc(Cl)c(C(=O)N[C@@H](CN[C@H]2CC[C@@H](N)CC2)Cc2ccc(C#N)cc2)cc1-c1ccc(CN[C@H](C)c2ccc(C)cc2)o1 | enzyme activity, inhibitor | – | 1 µM | remaining activity | 106%
CS(=O)(=O)N1CCCC(NC(=O)[C@H](CCC2CCCCC2)NC(=O)c2ccc(CNC(=O)c3cnc4ccccn34)cc2)C1 (stereo partly drawn) | cell-free assay, competition with immobilised ligand | – | 0.1 µM | remaining binding | 100%
COc1cc2c(N3CCN(C(=O)Nc4ccc(OC(C)C)cc4)CC3)ncnc2cc1OCCCN1CCCCC1 | cell-free assay | – | 0.5 µM | remaining signal | 90.3%
